The test relates to MDA-MB-231. Put plainly: Cytotoxicity against human ER negative MDA-MB-231 cells assessed as cell viability at 1 uM after 72 hrs by MTT assay. Format: functional, cell-based. The method, boiled down:
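Lines kept in DMEM with 10% fetal bovine serum and 1% penicillin/streptomycin at 37 °C, 5% CO2. Compound applied at 1 µM for 72 h, then standard MTT reduction read-out. Viability given as mean percentage of formazan formed by treated cells relative to mock-treated cells (0.1% DMSO). Run in quadruplicate, standard error, Student's t-test.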

We go through 1 compound from ChEMBL document CHEMBL2417509, “Synthesis and biological evaluation of prodigiosene conjugates of porphyrin, estrone and 4-hydroxytamoxifen” (2013).

The structures appear in SMILES notation. Activity calls are given as the source filed them. The rule behind the calls is not given here.

`COc1cc(-c2ccc[nH]2)[nH]c1/C=C1\N=C(C)C(C(=O)CCC(=O)Oc2ccc3c(c2)CC[C@@H]2[C@@H]3CC[C@]3(C)C(=O)CC[C@@H]23)=C1C`: the result was Active.
